Measurements taken from ChEMBL document CHEMBL1811814, “Synthesis and evaluation of indole, pyrazole, chromone and pyrimidine based conjugates for tumor growth inhibitory activities--development of highly efficacious cytotoxic agents” (Eur J Med Chem, 2010).

Assays:
Type in all cases: functional
[1] = tested on: HCT-116; assay: Growth inhibition of human HCT116 cells
[2] = tested on: HCT-15; assay: Growth inhibition of human HCT15 cells
[3] = tested on: SF-268; assay: Growth inhibition of human SF268 cells
[4] = tested on: SF-539; assay: Growth inhibition of human SF539 cells
[5] = tested on: LOX IMVI; assay: Growth inhibition of human LOXIMVI cells
[6] = tested on: M14; assay: Growth inhibition of human M14 cells
[7] = tested on: MDA-MB-435; assay: Growth inhibition of human MDA-MB-435 cells
[8] = tested on: SK-MEL-5; assay: Growth inhibition of human SK-MEL-5 cells
[9] = tested on: UACC-257; assay: Growth inhibition of human UACC257 cells
[10] = tested on: OVCAR-3; assay: Growth inhibition of human OVCAR3 cells
[11] = tested on: OVCAR-5; assay: Growth inhibition of human OVCAR5 cells
[12] = tested on: OVCAR-8; assay: Growth inhibition of human OVCAR8 cells
[13] = tested on: NCI/ADR-RES; assay: Growth inhibition of human NCI/ADR-RES cells
[14] = tested on: SK-OV-3; assay: Growth inhibition of human SKOV3 cells
[15] = tested on: 786-0; assay: Growth inhibition of human 786-0 cells
[16] = tested on: A498; assay: Growth inhibition of human A498 cells
[17] = tested on: ACHN; assay: Growth inhibition of human ACHN cells
[18] = tested on: RXF 393; assay: Growth inhibition of human RXF393 cells
[19] = tested on: TK-10; assay: Growth inhibition of human TK10 cells
[20] = tested on: UO-31; assay: Growth inhibition of human UO31 cells
[21] = tested on: PC-3; assay: Growth inhibition of human PC3 cells
[22] = tested on: MDA-MB-231; assay: Growth inhibition of human MDA-MB-231 cells
[23] = tested on: BT-549; assay: Growth inhibition of human BT549 cells
[24] = tested on: HOP-62; assay: Growth inhibition of human HOP62 cells assessed tumor cell growth at 10^-5 M; design: scale not given: the % may be the effect or the level left
Method in brief: (§1)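 NCI 60-human-tumor-cell-line panel screen. Each compound was tested at a single concentration of 10^-5 M, and percent growth of tumor cells was recorded for each cell line. Growth inhibition was expressed from these percent-growth values.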

[25] = tested on: HOP-92; assay: Growth inhibition of human HOP92 cells assessed tumor cell growth at 10^-5 M; design: scale not given: the % may be the effect or the level left; method in brief: as §1
[26] = tested on: NCI-H23; assay: Growth inhibition of human NCI-H23 cells assessed tumor cell growth at 10^-5 M; design: scale not given: the % may be the effect or the level left; method in brief: as §1
[27] = tested on: NCI-H322M; assay: Growth inhibition of human NCI-H322M cells assessed tumor cell growth at 10^-5 M; design: scale not given: the % may be the effect or the level left; method in brief: as §1
[28] = tested on: NCI-H460; assay: Growth inhibition of human NCI-H460 cells assessed tumor cell growth at 10^-5 M; design: scale not given: the % may be the effect or the level left; method in brief: as §1
[29] = tested on: HCT-116; assay: Growth inhibition of human HCT116 cells assessed tumor cell growth at 10^-5 M; design: scale not given: the % may be the effect or the level left; method in brief: as §1
[30] = tested on: HCT-15; assay: Growth inhibition of human HCT15 cells assessed tumor cell growth at 10^-5 M; design: scale not given: the % may be the effect or the level left; method in brief: as §1
[31] = tested on: SW-620; assay: Growth inhibition of human SW620 cells assessed tumor cell growth at 10^-5 M; design: scale not given: the % may be the effect or the level left
Method in brief: (§2)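 Single-dose screen at 10^-5 M across the 60 human tumor cell line panel, run to NCI standards. The value is the percent growth of each cell line in the presence of compound. Compounds active at this dose moved on to five-concentration testing (10^-4 to 10^-8 M).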

[32] = tested on: SF-295; assay: Growth inhibition of human SF295 cells assessed tumor cell growth at 10^-5 M; design: scale not given: the % may be the effect or the level left; method in brief: as §1
[33] = tested on: SF-539; assay: Growth inhibition of human SF539 cells assessed tumor cell growth at 10^-5 M; design: scale not given: the % may be the effect or the level left; method in brief: as §1
[34] = tested on: MDA-MB-435; assay: Growth inhibition of human MDA-MB-435 cells assessed tumor cell growth at 10^-5 M; design: scale not given: the % may be the effect or the level left; method in brief: as §1
[35] = tested on: SK-MEL-2; assay: Growth inhibition of human SK-MEL-2 cells assessed tumor cell growth at 10^-5 M; design: scale not given: the % may be the effect or the level left; method in brief: as §1
[36] = tested on: SK-MEL-28; assay: Growth inhibition of human SK-MEL-28 cells assessed tumor cell growth at 10^-5 M; design: scale not given: the % may be the effect or the level left; method in brief: as §1
[37] = tested on: UACC-257; assay: Growth inhibition of human UACC257 cells assessed tumor cell growth at 10^-5 M; design: scale not given: the % may be the effect or the level left; method in brief: as §2
[38] = tested on: OVCAR-3; assay: Growth inhibition of human OVCAR3 cells assessed tumor cell growth at 10^-5 M; design: scale not given: the % may be the effect or the level left; method in brief: as §1
[39] = tested on: OVCAR-4; assay: Growth inhibition of human OVCAR4 cells assessed tumor cell growth at 10^-5 M; design: scale not given: the % may be the effect or the level left; method in brief: as §1
[40] = tested on: OVCAR-8; assay: Growth inhibition of human OVCAR8 cells assessed tumor cell growth at 10^-5 M; design: scale not given: the % may be the effect or the level left; method in brief: as §1
[41] = tested on: NCI/ADR-RES; assay: Growth inhibition of human NCI/ADR-RES cells assessed tumor cell growth at 10^-5 M; design: scale not given: the % may be the effect or the level left; method in brief: as §1
[42] = tested on: 786-0; assay: Growth inhibition of human 786-0 cells assessed tumor cell growth at 10^-5 M; design: scale not given: the % may be the effect or the level left; method in brief: as §1
[43] = tested on: SN12C; assay: Growth inhibition of human SN12C cells assessed tumor cell growth at 10^-5 M; design: scale not given: the % may be the effect or the level left; method in brief: as §1
[44] = tested on: PC-3; assay: Growth inhibition of human PC3 cells assessed tumor cell growth at 10^-5 M; design: scale not given: the % may be the effect or the level left; method in brief: as §1
[45] = tested on: DU-145; assay: Growth inhibition of human DU145 cells assessed tumor cell growth at 10^-5 M; design: scale not given: the % may be the effect or the level left; method in brief: as §1
[46] = Growth inhibition of human Hs 578T cells assessed tumor cell growth at 10^-5 M; design: scale not given: the % may be the effect or the level left; method in brief: as §1
[47] = tested on: BT-549; assay: Growth inhibition of human BT549 cells assessed tumor cell growth at 10^-5 M; design: scale not given: the % may be the effect or the level left; method in brief: as §1
[48] = tested on: K562; assay: Growth inhibition of human K562 cells
[49] = tested on: MOLT-4; assay: Growth inhibition of human MOLT4 cells
[50] = Growth inhibition of human RPMI8266 cells
[51] = tested on: A549; assay: Growth inhibition of human A549 cells
[52] = tested on: EKVX; assay: Growth inhibition of human EKVX cells
[53] = tested on: NCI-H322M; assay: Growth inhibition of human NCI-H322M cells
[54] = tested on: COLO 205; assay: Growth inhibition of human COLO205 cells
[55] = read-out: LC50 (the source's name)

O=C1Nc2ccccc2/C1=C/c1cn(C(=O)c2c(Cl)cccc2Cl)c2ccccc12
GI50 [1]: 1.6 µM | CC50 [1, 55]: 6.9 µM | GI50 [2]: 3.4 µM | CC50 [2, 55]: > 100 µM | GI50 [3]: 2.4 µM | CC50 [3, 55]: 57.5 µM | GI50 [4]: 5 µM | CC50 [4, 55]: 66.1 µM | GI50 [5]: 1.6 µM | CC50 [5, 55]: 6.6 µM | GI50 [6]: 2.3 µM | CC50 [6, 55]: 33.8 µM | GI50 [7]: 2.2 µM | CC50 [7, 55]: 51.2 µM | GI50 [8]: 7.6 µM | CC50 [8, 55]: 45.7 µM | GI50 [9]: 5 µM | CC50 [9, 55]: 95.4 µM | GI50 [10]: 1.6 µM | CC50 [10, 55]: 8.1 µM | GI50 [11]: 8.9 µM | CC50 [11, 55]: > 100 µM | GI50 [12]: 4.1 µM | CC50 [12, 55]: > 100 µM | GI50 [13]: 3.4 µM | CC50 [13, 55]: > 100 µM | GI50 [14]: 8.3 µM | CC50 [14, 55]: > 100 µM | GI50 [15]: 3.3 µM | CC50 [15, 55]: 91.2 µM | GI50 [16]: 1.2 µM | CC50 [16, 55]: 21.8 µM | GI50 [17]: 3.1 µM | CC50 [17, 55]: > 100 µM | GI50 [18]: 4.1 µM | CC50 [18, 55]: 43.6 µM | GI50 [19]: 10.4 µM | CC50 [19, 55]: > 100 µM | GI50 [20]: 1.1 µM | CC50 [20, 55]: 48.9 µM | GI50 [21]: 2.4 µM | CC50 [21, 55]: > 100 µM | GI50 [22]: 3.1 µM | CC50 [22, 55]: > 100 µM | GI50 [23]: 2.4 µM | CC50 [23, 55]: 37.1 µM | Activity [24]: 88.7% | Activity [25]: 49% | Activity [26]: 56.9% | Activity [27]: 90.3% | Activity [28]: 71.1% | Activity [29]: 26% | Activity [30]: 30.9% | Activity [31]: 45.4% | Activity [32]: 44.5% | Activity [33]: 67.4% | Activity [34]: 85.6% | Activity [35]: 39.9% | Activity [36]: 81.4% | Activity [37]: 79.1% | Activity [38]: 43% | Activity [39]: 50.3% | Activity [40]: 52.3% | Activity [41]: 57.7% | Activity [42]: 57% | Activity [43]: 56% | Activity [44]: 41.7% | Activity [45]: 59.2% | Activity [46]: 64.6% | Activity [47]: 51.7% | GI50 [48]: 3.1 µM | CC50 [48, 55]: > 100 µM | GI50 [49]: 2.8 µM | LC50 [49]: > 100 µM | GI50 [50]: 3.4 µM | CC50 [50, 55]: > 100 µM | GI50 [51]: 3.2 µM | CC50 [51, 55]: > 100 µM | GI50 [52]: 2.8 µM | CC50 [52, 55]: > 100 µM | GI50 [53]: 2.9 µM | CC50 [53, 55]: > 100 µM | GI50 [54]: 7.6 µM | LC50 [54]: 54.9 µM
